{"source": "paper PMC5453640", "about": "(Journal of medicinal chemistry, 2017)", "key": {"wild-type CFTR [1]": {"biological_target": "T1, wild-type CFTR (Homo sapiens, UniProt P13569)", "T1 sequence (P13569 whole entry)": "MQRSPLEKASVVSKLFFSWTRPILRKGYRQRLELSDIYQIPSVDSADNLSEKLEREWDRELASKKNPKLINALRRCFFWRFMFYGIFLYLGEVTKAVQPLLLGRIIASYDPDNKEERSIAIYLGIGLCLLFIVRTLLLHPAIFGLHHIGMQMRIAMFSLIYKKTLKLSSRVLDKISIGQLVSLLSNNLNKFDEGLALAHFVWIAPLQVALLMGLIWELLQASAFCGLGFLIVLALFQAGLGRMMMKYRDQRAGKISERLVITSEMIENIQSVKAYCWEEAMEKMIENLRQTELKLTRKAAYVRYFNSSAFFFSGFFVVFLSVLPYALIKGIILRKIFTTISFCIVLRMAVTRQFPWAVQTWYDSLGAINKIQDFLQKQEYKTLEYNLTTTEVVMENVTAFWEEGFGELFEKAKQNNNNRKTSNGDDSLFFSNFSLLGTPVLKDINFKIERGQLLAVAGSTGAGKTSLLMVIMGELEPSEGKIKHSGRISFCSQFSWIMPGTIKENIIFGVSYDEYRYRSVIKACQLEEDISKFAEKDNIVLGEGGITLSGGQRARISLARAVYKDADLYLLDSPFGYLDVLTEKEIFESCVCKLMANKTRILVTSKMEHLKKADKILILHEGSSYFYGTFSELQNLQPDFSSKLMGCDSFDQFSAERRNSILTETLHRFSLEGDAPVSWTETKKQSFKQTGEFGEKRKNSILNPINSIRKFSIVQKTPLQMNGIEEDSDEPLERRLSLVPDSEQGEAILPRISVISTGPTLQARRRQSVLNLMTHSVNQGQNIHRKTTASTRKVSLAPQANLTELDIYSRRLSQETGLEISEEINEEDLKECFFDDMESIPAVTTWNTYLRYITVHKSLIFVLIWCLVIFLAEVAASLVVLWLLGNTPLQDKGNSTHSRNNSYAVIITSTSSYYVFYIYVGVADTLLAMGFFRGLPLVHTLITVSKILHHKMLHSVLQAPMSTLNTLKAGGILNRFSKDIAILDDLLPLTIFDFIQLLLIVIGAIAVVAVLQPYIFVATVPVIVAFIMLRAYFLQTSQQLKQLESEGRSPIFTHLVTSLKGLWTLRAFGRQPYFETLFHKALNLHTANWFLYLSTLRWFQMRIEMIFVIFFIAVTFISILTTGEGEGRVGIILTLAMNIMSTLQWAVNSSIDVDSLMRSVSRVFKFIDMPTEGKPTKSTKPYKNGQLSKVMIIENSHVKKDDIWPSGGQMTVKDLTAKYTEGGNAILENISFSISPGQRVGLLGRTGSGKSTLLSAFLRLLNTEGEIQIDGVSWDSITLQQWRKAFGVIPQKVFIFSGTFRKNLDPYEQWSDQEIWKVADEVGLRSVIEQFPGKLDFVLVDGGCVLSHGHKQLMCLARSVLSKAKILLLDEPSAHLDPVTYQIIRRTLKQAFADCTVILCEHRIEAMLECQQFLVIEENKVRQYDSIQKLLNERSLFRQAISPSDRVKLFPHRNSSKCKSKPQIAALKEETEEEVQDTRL", "assay": "cell-based plate reader assay of CFTR function", "details": "for CFTR activation potency of synthesized analogs, comparison in words: Charts 1-3; for CFTR activation potency of commercial analogs, SAR summary in words: commercially available analogs of 1, Supporting Information Table 1"}, "[2]": {"tested_on": "cytoplasmic calcium in FRT cells", "assay": "cytoplasmic calcium by Fluo-4 fluorescence in FRT cells", "assay_type": "cell-based, rat", "details": "10 μM, 5 min pretreatment"}, "CFTR in HBE cells": {"biological_target": "CFTR in HBE cells (Homo sapiens, UniProt P13569)", "sequence (P13569 whole entry)": "as above", "assay": "CFTR activation in HBE cells by short-circuit current", "assay_type": "cell-based"}, "[3]": {"tested_on": "non-TMEM16A calcium-activated chloride channel (CaCC) in HT-29 cells", "assay": "non-TMEM16A CaCC plate reader assay in HT-29 cells expressing YFP", "assay_type": "cell-based", "details": "10 μM", "summary_of_the_method": "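HT-29 cells expressing cytoplasmic YFP halide sensor, test compound at 10 μM. Activation was tested by iodide addition and inhibition by iodide plus ATP, reading YFP fluorescence quenching from iodide influx. The initial rate of iodide influx was computed as a linear measure of non-TMEM16A CaCC function. Representative of two to four experiment sets.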"}, "[4]": {"tested_on": "tear volume in wild-type mice", "assay": "tear fluid volume after single ocular delivery, wild-type mice", "assay_type": "in vivo, mouse"}, "TMEM16A": {"tested_on": "TMEM16A", "assay": "TMEM16A plate reader assay in FRT cells expressing YFP", "assay_type": "cell-based", "details": "10 μM", "summary_of_the_method": "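FRT cells stably coexpressing TMEM16A and YFP-H148Q halide sensor, test compound at 10 μM. Activation was tested by iodide addition and inhibition by iodide plus ATP. Assay run like the CFTR plate assay: 2 s baseline, then 12 s after rapid iodide addition. The initial iodide influx rate from YFP quenching was taken as channel function. Representative of two to four experiment sets.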"}, "[5]": {"tested_on": "tear volume in CF mice lacking functional CFTR", "assay": "tear fluid volume after single ocular delivery, CF mice", "assay_type": "in vivo, mouse", "details": "single ocular delivery 250 pmol"}, "FRT cells": {"tested_on": "FRT cells", "assay": "Alamar Blue cytotoxicity assay", "assay_type": "cell-based, rat", "details": "10 μM, 8 h"}, "[6]": {"tested_on": "cellular cAMP in FRT cells", "assay": "cAMP immunoassay in FRT cells", "assay_type": "cell-based, rat", "details": "10 μM, 10 min, without or with 90 nM forskolin"}, "wild-type CFTR [7]": {"biological_target": "T1, wild-type CFTR", "assay": "short-circuit current measurement in CFTR-expressing FRT cells", "assay_type": "cell-based", "details": "compared with maximal concentration of forskolin", "summary_of_the_method": "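FRT cells expressing human wild-type CFTR on inserts in Ussing chambers. Basolateral HCO3−-buffered and apical half-Cl− solutions; basolateral membrane permeabilized with 250 μg/mL amphotericin B. Gassed with 95% O2/5% CO2 at 37 °C under voltage clamp. Sequence: low forskolin, cumulative test compound, maximal forskolin, then 10 μM CFTRinh-172. EC50 from concentration–response, n = 3.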"}, "[8]": {"assay_type": "in vitro ADME", "details": "5 μM, rat hepatic microsomes, NADPH"}, "[9]": {"tested_on": "tear fluid secretion in mice", "details": "cited from earlier work"}}, "note": "Entries after “also recorded” stand apart in the source; their conditions may differ.", "data": [{"smiles": "CCN(CC)c1nc(Nc2cccc([N+](=O)[O-])c2)nc(OC(C(F)(F)F)C(F)(F)F)n1", "note": "[6d]", "values": [{"measurement": "CFTR activation potency of synthesized analogs, comparison in words", "setting": "wild-type CFTR [1]", "result": "comparable or slightly better potency than non-substituted aniline (1)"}]}, {"smiles": "C=CCNc1nc(Nc2cccc([N+](=O)[O-])c2)nc(OC(C(F)(F)F)C(F)(F)F)n1", "note": "[K059]", "values": [{"measurement": "CFTR activation potency of commercial analogs, SAR summary in words", "setting": "wild-type CFTR [1]", "result": "best potency"}]}, {"smiles": "CNc1nc(Nc2ccccc2)nc(OCC(F)(F)C(F)F)n1", "note": "[compound 12, N-Methyl-N′-phenyl-6-(2,2,3,3-tetrafluoropropoxy)-1,3,5-triazine-2,4-diamine]", "values": [{"measurement": "increase of cytoplasmic calcium", "setting": "[2]", "result": "without causing cAMP or calcium elevation"}, {"measurement": "CFTR activation in HBE cells after forskolin", "setting": "CFTR in HBE cells; 0.1 μM compound, after 100 nM forskolin", "result": "fully activated CFTR"}, {"measurement": "CFTR activation in HBE cells without forskolin", "setting": "CFTR in HBE cells; absence of basal CFTR phosphorylation produced by forskolin", "result": "did not activate CFTR"}, {"measurement": "fold better EC50 than diethylamine analog 6a", "setting": "wild-type CFTR [1]; EC50 ratio, Chart 3", "result": "~ 50 fold"}, {"measurement": "fold more potent than hexafluoropropanol analog 11", "setting": "wild-type CFTR [1]; EC50 ratio, Chart 3", "result": "~ 3 fold"}, {"measurement": "inhibition or activation of CaCC in HT-29 cells", "setting": "[3]", "result": "neither inhibited nor activated"}, {"measurement": "duration of sustained in vivo efficacy in increasing tear volume", "setting": "[4]; mice, dose not given", "result": "at least 8 h"}, {"measurement": "time over which tear volume returned to baseline", "setting": "[4]; wild-type mice, single topical dose 100 μM (250 pmol)", "result": "12 to 24", "unit": "h"}, {"measurement": "duration of sustained increase in tear volume", "setting": "[4]; wild-type mice, single topical dose 100 μM (250 pmol) in 2.5 μL", "result": 8, "unit": "h"}, {"measurement": "duration of sustained effect on tear volume", "setting": "[4]; wild-type mice, single topical dose down to 25 pmol", "result": 8, "unit": "h"}, {"measurement": "time of maximal tear volume", "setting": "[4]; wild-type mice, single topical doses down to 25 pmol", "result": "1 to 3", "unit": "h"}, {"measurement": "inhibition or activation of CaCC in TMEM16A-expressing FRT cells", "setting": "TMEM16A", "result": "neither inhibited nor activated"}, {"measurement": "effect on tear volume in CF mice", "setting": "[5]", "result": "without effect; also recorded: did not increase tear volume"}, {"measurement": "cytotoxicity (Alamar Blue)", "setting": "FRT cells", "result": "did not produce significant toxicity"}, {"measurement": "elevation of cellular cAMP", "setting": "[6]", "result": "without causing cAMP or calcium elevation; also recorded: did not elevate cellular cAMP"}, {"measurement": "extent of CFTR activation (short-circuit current)", "setting": "wild-type CFTR [7]", "result": "fully activated CFTR chloride conductance; also recorded: full CFTR activation"}]}, {"smiles": "FC(F)(F)COc1nc(Nc2ccc(OC(F)(F)F)cc2)nc(NC2CC2)n1", "note": "[K079]", "values": [{"measurement": "CFTR activation potency of commercial analogs, SAR summary in words", "setting": "wild-type CFTR [1]", "result": "reduced activity"}]}, {"smiles": "CCN(CC)c1nc(Nc2cccc(Cl)c2)nc(OC(C(F)(F)F)C(F)(F)F)n1", "note": "[6c]", "values": [{"measurement": "CFTR activation potency of synthesized analogs, comparison in words", "setting": "wild-type CFTR [1]", "result": "significantly reduced potency"}]}, {"smiles": "CCN(CC)c1nc(Nc2cccc(F)c2)nc(OC(C(F)(F)F)C(F)(F)F)n1", "note": "[6b]", "values": [{"measurement": "CFTR activation potency of synthesized analogs, comparison in words", "setting": "wild-type CFTR [1]", "result": "comparable or slightly better potency than non-substituted aniline (1)"}]}, {"smiles": "COc1nc(Nc2ccc([N+](=O)[O-])cc2)nc(OC)n1", "note": "[K023]", "values": [{"measurement": "CFTR activation potency of commercial analogs, SAR summary in words", "setting": "wild-type CFTR [1]", "result": "greatly reduced potency"}]}, {"smiles": "CCN(CC)c1nc(Nc2cccc(C(=O)O)c2)nc(OC(C(F)(F)F)C(F)(F)F)n1", "note": "[6a]", "values": [{"measurement": "CFTR activation potency of synthesized analogs, comparison in words", "setting": "wild-type CFTR [1]", "result": "comparable or slightly better potency than non-substituted aniline (1)"}]}, {"smiles": "CCN(CC)c1nc(Nc2ccc3ncoc3c2)nc(OC(C(F)(F)F)C(F)(F)F)n1", "note": "[6j]", "values": [{"measurement": "CFTR activation potency of synthesized analogs, comparison in words", "setting": "wild-type CFTR [1]", "result": "greater potency than 1"}]}, {"smiles": "CC(C)(C)Nc1nc(Nc2ccc(OC(F)(F)Cl)cc2)nc(OCC(F)(F)F)n1", "note": "[K029]", "values": [{"measurement": "CFTR activation potency of commercial analogs, SAR summary in words", "setting": "wild-type CFTR [1]", "result": "reduced potency"}]}, {"smiles": "CCN(CC)c1nc(Nc2ccc3ncsc3c2)nc(OC(C(F)(F)F)C(F)(F)F)n1", "note": "[6k]", "values": [{"measurement": "CFTR activation potency of synthesized analogs, comparison in words", "setting": "wild-type CFTR [1]", "result": "significantly greater potency than 1"}, {"measurement": "fold increase in potency over benzoxazole 6j", "setting": "wild-type CFTR [1]; EC50 ratio, Chart 2", "result": "~ 3 fold"}, {"measurement": "inhibition or activation of CaCC in HT-29 cells", "setting": "[3]", "result": "neither inhibited nor activated"}, {"measurement": "inhibition or activation of CaCC in TMEM16A-expressing FRT cells", "setting": "TMEM16A", "result": "neither inhibited nor activated"}, {"measurement": "cytotoxicity (Alamar Blue)", "setting": "FRT cells", "result": "did not produce significant toxicity"}, {"measurement": "elevation of cellular cAMP", "setting": "[6]", "result": "did not elevate cellular cAMP"}, {"measurement": "extent of CFTR activation (short-circuit current)", "setting": "wild-type CFTR [7]", "result": "full CFTR activation"}]}, {"smiles": "CCN(CC)c1nc(Nc2ccccc2)nc(OC(C(F)(F)F)C(F)(F)F)n1", "note": "[compound 1, N,N-Diethyl-6-[(1,1,1,3,3,3-hexafluoropropan-2-yl)oxy]-N′-phenyl-1,3,5-triazine-2,4-diamine]", "values": [{"measurement": "CFTR activation potency of synthesized analogs, comparison in words", "setting": "wild-type CFTR [1]", "result": "more potent than tetrafluoropropanol (7a)"}, {"measurement": "CFTR activation potency of commercial analogs, SAR summary in words", "setting": "wild-type CFTR [1]", "result": "best potency"}, {"measurement": "metabolic stability in hepatic microsomes, in words", "setting": "[8]", "result": "metabolized rapidly"}, {"measurement": "tear fluid secretion after topical delivery", "setting": "[9]", "result": "increased tear fluid secretion in mice; also recorded: increased tear fluid secretion after topical delivery"}]}, {"smiles": "CCC(C)Nc1nc(Nc2ccc([N+](=O)[O-])cc2)nc(OC(C(F)(F)F)C(F)(F)F)n1", "note": "(stereo not drawn) [K056]", "values": [{"measurement": "CFTR activation potency of commercial analogs, SAR summary in words", "setting": "wild-type CFTR [1]", "result": "reduced potency"}]}, {"smiles": "CNc1nc(Nc2ccc([N+](=O)[O-])cc2)nc(OCC(F)(F)C(F)F)n1", "note": "[K032]", "values": [{"measurement": "CFTR activation potency of commercial analogs, SAR summary in words", "setting": "wild-type CFTR [1]", "result": "best potency"}]}, {"smiles": "CNc1nc(Nc2ccc(C(C)=O)cc2)nc(OC(C(F)(F)F)C(F)(F)F)n1", "note": "[K001]", "values": [{"measurement": "CFTR activation potency of commercial analogs, SAR summary in words", "setting": "wild-type CFTR [1]", "result": "reduced activity"}]}, {"smiles": "CCN(CC)c1nc(Nc2ccc3cn[nH]c3c2)nc(OC(C(F)(F)F)C(F)(F)F)n1", "note": "[6h]", "values": [{"measurement": "CFTR activation potency of synthesized analogs, comparison in words", "setting": "wild-type CFTR [1]", "result": "less potent than 1"}, {"measurement": "fold more potent than regioisomer 6i", "setting": "wild-type CFTR [1]; EC50 ratio, Chart 2", "result": "~ 3 fold"}]}, {"smiles": "CCN(CC)c1nc(Nc2ccc3[nH]ncc3c2)nc(OC(C(F)(F)F)C(F)(F)F)n1", "note": "[6i]", "values": [{"measurement": "CFTR activation potency of synthesized analogs, comparison in words", "setting": "wild-type CFTR [1]", "result": "less potent than 1"}]}]}
